S100A4 MyoIIA – S100A4-myosin IIA interaction inhibition | P26447 | S100A4/TAMRA-MyoIIA peptide fluorescence polarization | inhibition, % at 10.7 µM | actives 0.14% (n = 360,000);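 active = mean inhibition of at least 70% across replicates, with every replicate also reaching that level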
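Compound dosing: one dose per compound; test system: human S100A4 monomer with TAMRA-labelled myosin IIA peptide; probe or stimulus: TAMRA-labelled myosin IIA heavy-chain peptide probe, 5 nM; medium: HEPES buffer with Ca2+, pH 7.2; schedule: 5 min incubation before reading; benchmarks: neutral control DMSO, positive control TFP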
DENV2 CPE – inhibitors of DENV2 cytopathic effect; actives 1.7% (n = 350,000); CPE inhibition, % at 9.99 µM; DENV2-infected cells, cytopathic effect rescue, plate reader; AID 651640; in the data active = CPE inhibition above about 20%, passing the limit was not always enough; tested in BHK-21 cells;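 note: 0% = median of neutral control wells and 100% = median of positive control wells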
E-selectin induc – induces E-selectin expression in human endothelial cells; P16581; HUVEC E-selectin immunofluorescence imaging; normalized: neutral wells 0, TNF-alpha wells 100; activation, % at 7.58 µM; actives 0.37% (n = 260,000); AID 686992;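 active = mean E-selectin-positive cell signal at least 10% of the positive control, reached in at least 60% of replicates, without over 20% cell loss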
Target sequence (P16581 whole entry, looked up): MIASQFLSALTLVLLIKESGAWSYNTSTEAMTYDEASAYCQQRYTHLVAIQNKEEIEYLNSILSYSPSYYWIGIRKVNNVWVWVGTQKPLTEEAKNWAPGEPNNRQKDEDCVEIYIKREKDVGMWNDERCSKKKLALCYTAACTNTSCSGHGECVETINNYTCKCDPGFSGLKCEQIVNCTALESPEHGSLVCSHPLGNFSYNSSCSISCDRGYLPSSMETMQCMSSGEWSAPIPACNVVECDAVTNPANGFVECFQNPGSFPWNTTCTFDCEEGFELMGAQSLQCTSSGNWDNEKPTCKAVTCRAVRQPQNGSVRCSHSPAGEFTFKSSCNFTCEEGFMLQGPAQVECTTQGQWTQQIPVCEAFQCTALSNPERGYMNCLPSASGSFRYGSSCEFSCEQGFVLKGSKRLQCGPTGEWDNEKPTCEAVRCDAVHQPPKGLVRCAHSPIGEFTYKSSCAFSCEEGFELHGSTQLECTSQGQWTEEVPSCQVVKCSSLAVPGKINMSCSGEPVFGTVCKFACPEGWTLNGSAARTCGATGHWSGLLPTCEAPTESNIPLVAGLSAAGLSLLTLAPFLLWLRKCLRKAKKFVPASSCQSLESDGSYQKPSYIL
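material = human umbilical vein endothelial cells (HUVEC), E-selectin induction | quantity = 3,000 cells/well | medium = EGM-2 growth medium on 0.1% gelatin-coated wells | technique = immunofluorescence imaging | read-out basis = % PE-positive cells | control set = TNF-alpha positive control, DMSO neutral control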
Xi reactivation – activators of X-chromosome reactivation in mouse fibroblasts; XiGFP mouse fibroblasts, % GFP-positive cells imaging, 3 d; cells co-treated with 5-aza-dC sensitizer; scaled so ellipticine positive control = 100%; activation, % at 7.58 µM; actives 0.055% (n = 360,000);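 active = mean normalized replicate activation at least 10% and every replicate at or above 10%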;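 note: 0% = median of on-plate neutral control wells and 100% = ellipticine 6 µM median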
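assay system = SV40-immortalized XiGFP fibroblast cells, line 68-5-11 | buffer or medium = DMEM plus 5-aza-dC sensitizer | doses = single-point pinned compound dosing | times = 3-day compound exposure, then 15 min fixation at room temperature | benchmarks = positive control ellipticine, 6 µM final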
Numbers without * were called inactive. Hits are enriched below; roughly 2% of the tested compounds scored in any of these assays.

CCC(=O)N(C)C[C@H]1Oc2ncc(Br)cc2C(=O)N([C@H](C)CO)C[C@H]1C was read as S100A4 MyoIIA -5, DENV2 CPE 4, E-selectin induc 0 and Xi reactivation 0.
For NC(=O)C1(C(N)=O)OC1c1ccccc1 (stereo not drawn) the results were S100A4 MyoIIA 0, DENV2 CPE 1, E-selectin induc 0 and Xi reactivation 0.
Screening C[C@H](CO)N1C[C@H](C)[C@H](CN(C)Cc2ccccc2)Oc2ccc(NC(=O)CCCCCC(=O)Nc3ccccc3N)cc2CC1=O returned S100A4 MyoIIA -1, DENV2 CPE 58*, E-selectin induc 1 and Xi reactivation 0.
Screening O=C(O)CSc1ncccc1C(=O)O returned S100A4 MyoIIA 1, DENV2 CPE 46*, E-selectin induc -1 and Xi reactivation 0.
Screening COc1ccc(S(=O)(=O)N(C)C[C@@H]2Oc3ccc(NS(=O)(=O)c4ccc(Cl)cc4)cc3CC(=O)N([C@@H](C)CO)C[C@@H]2C)cc1 returned DENV2 CPE 64*, E-selectin induc 0 and Xi reactivation -1.
For Cc1ccccc1CN1C(=O)CN(S(C)(=O)=O)CC1(C)C(=O)Nc1c(C)cccc1C (stereo not drawn) the results were S100A4 MyoIIA -7, DENV2 CPE 1, E-selectin induc 0 and Xi reactivation 0.
`C/C(CC(=O)N1CCN(C=O)CC1)=N\NC(=O)c1ccc(Cl)cc1` gave S100A4 MyoIIA -2, DENV2 CPE 6 and Xi reactivation 0.
For Cc1[nH]nc(-c2cccnc2)c1N=NN(C)C the results were S100A4 MyoIIA 4, DENV2 CPE -4, E-selectin induc 1 and Xi reactivation 0.
Screening COCC(=O)Nc1ccc2c(c1)C(=O)N(C)C[C@@H](OC)[C@@H](C)CN(C(=O)c1ccccn1)[C@@H](C)CO2 returned S100A4 MyoIIA 4, DENV2 CPE 7, E-selectin induc 0 and Xi reactivation 0.
For Cc1ccc(N(CC(=O)NC2CCCCC2C)S(=O)(=O)c2c(C)noc2C)cc1 (stereo not drawn) the results were S100A4 MyoIIA -1, DENV2 CPE 19 and Xi reactivation 0.
Screening Cc1ccc(S(=O)(=O)Nc2ccc3c(c2)C(=O)N([C@H](C)CO)C[C@H](C)[C@H](CN(C)Cc2ccc(C(F)(F)F)cc2)OCCCC[C@@H](C)O3)cc1 returned S100A4 MyoIIA 3, DENV2 CPE 26* and Xi reactivation 0.
`O=S(=O)(c1ccccc1)N1CCCCN2[C@@H](CO)[C@H](c3ccc(C#Cc4ccccc4)cc3)[C@@H]2C1` gave S100A4 MyoIIA 5, DENV2 CPE 22*, E-selectin induc 0 and Xi reactivation 0.
`CO[C@H]1CN(C)C(=O)c2ccc(NC(=O)Nc3cccc(F)c3)cc2OC[C@@H](C)N(C(=O)Nc2c(C)noc2C)C[C@@H]1C` gave S100A4 MyoIIA 2, DENV2 CPE 25*, E-selectin induc -1 and Xi reactivation 0.
For CCCNC(=O)N1[C@H](CO)[C@H](c2ccccc2)[C@@H]1CNC(=O)C1CCCC1 the results were S100A4 MyoIIA -3, DENV2 CPE 22*, E-selectin induc 0 and Xi reactivation 0.
For CCN(CC)S(=O)(=O)c1cc(NS(=O)(=O)c2cccc(Cl)c2)ccc1C the results were S100A4 MyoIIA -7, DENV2 CPE -8 and Xi reactivation 0.
C[C@@H]1CCCCO[C@H](CN(C)C(=O)c2ccncc2)[C@H](C)CN([C@H](C)CO)C(=O)c2cc(NC(=O)CCC(F)(F)F)ccc2O1 was read as DENV2 CPE 74*, E-selectin induc 0 and Xi reactivation 0.
C[C@@H]1CN([C@@H](C)CO)C(=O)c2cccc(NC(=O)Nc3ccccc3)c2O[C@@H]1CN(C)S(=O)(=O)c1ccccc1 was read as S100A4 MyoIIA -12, DENV2 CPE 2, E-selectin induc -3 and Xi reactivation 0.
Screening COc1ccc(CCN2CC(C(=O)N(C)Cc3ccccc3OC)CCC2=O)cc1 (stereo not drawn) returned S100A4 MyoIIA 0, DENV2 CPE 15 and Xi reactivation 0.
Screening C[C@H]1CN([C@@H](C)CO)C(=O)c2cc(NS(=O)(=O)c3cn(C)cn3)ccc2O[C@@H]1CN(C)Cc1ccncc1 returned S100A4 MyoIIA -14, DENV2 CPE 8, E-selectin induc 49* and Xi reactivation 0.
Screening Cc1ccc(-n2ncc3c(=O)[nH]c(SC(C)C)nc32)cc1 returned S100A4 MyoIIA -3, DENV2 CPE 12, E-selectin induc 128* and Xi reactivation 0.
